One series has as its system HIV-1(IIIB). In words: Anti-HIV-1 activity. Format: cell-based. The conditions noted are these: CEM cells, HIV-1 and HIV-2. In short, it runs like this: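 CEM cells (~3 × 10^5 cells/mL) infected with HIV-1(IIIB) at 100 CCID50 per mL, with dilutions of test compound. Incubated 4–5 days at 37 °C in humidified, CO2-controlled air. Giant (syncytium) cell formation scored under the microscope. EC50 is the concentration that inhibits HIV-induced cytopathic effect by 50%.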

For the next series, the system named is HIV-1 (NL4.3). In words: Anti-HIV-1 activity. Format: cell-based. The settings on record: MT-4 cells.
Series [1] deals with herpes simplex virus type 1 (HSV-1). In words: Antiviral activity against HSV-1 in HEL cell cultures. The conditions noted are these: at 100 μM. Format: cell-based.
The next series relates to HSV-2. The series is described as follows: Antiviral activity against HSV-2 in HEL cell cultures. Format: cell-based. The conditions noted are these: at 100 μM.
The test system of a further series is vaccinia virus. It counts as cell-based.
Series [2] concerns vesicular stomatitis virus (VSV). It counts as cell-based.
Another series deals with Coxsackie virus B4. In words: Antiviral activity against Coxsackie virus B4 in HeLa cell cultures. It counts as cell-based. The settings on record: at 100 μM.
In series [3] the test system is respiratory syncytial virus (RSV). In words: Antiviral activity against RSV in HeLa cell cultures. It counts as cell-based. The conditions noted are these: at 100 μM.
Another series deals with parainfluenza virus-3. The series is described as follows: Antiviral activity against parainfluenza virus-3 in Vero cell cultures. It counts as cell-based. The conditions noted are these: at 100 μM.
In a further series the test system is reovirus-1. The series is described as follows: Antiviral activity against reovirus-1 in Vero cell cultures. Format: cell-based. The conditions noted are these: at 100 μM.
Another series relates to Sindbis virus. In words: Antiviral activity against Sindbis virus in Vero cell cultures. It counts as cell-based. The conditions noted are these: at 100 μM.
A further series deals with Punta Toro virus. The series is described as follows: Antiviral activity against Punta Toro virus in Vero cell cultures. It counts as cell-based. The conditions noted are these: at 100 μM.
The subject of the next series is influenza virus A (H1N1). Format: cell-based.
A further series concerns influenza virus A (H3N2). It counts as cell-based.
A further series concerns influenza virus B. Format: cell-based.
In another series the test system is feline corona virus. The series is described as follows: Antiviral activity against feline corona virus in CrFK cell cultures. It counts as cell-based. The settings on record: at 100 μM.
Another series deals with feline herpesvirus. The series is described as follows: Antiviral activity against feline herpesvirus in CrFK cell cultures. Format: cell-based. The settings on record: at 100 μM.
The subject of another series is Reverse transcriptase. In words: Activity against reverse transcriptase. It counts as biochemical. The conditions noted are these: data not shown.
In a further series the test system is CEM cells. The series is described as follows: Cytostatic properties in human T-lymphocyte. Format: cell-based. The conditions noted are these: concentration required to reduce CEM cell proliferation by 50%. In short, it runs like this:
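Cytostatic assay: (5–7.5) × 104 CEM cells per well with test compound. Cells proliferate 72 h at 37 °C in humidified, CO2-controlled air, then are counted in a Coulter counter. The 50% value is the concentration that inhibits cell proliferation by 50%.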

With `OC[C@H]1CC(O)C[C@@H]1O` (stereo partly drawn) [Compound 14, (3S,4R)-3-hydroxy-4-hydroxymethyl cyclopentanol], the “anti-HIV-1 or anti-HIV-2 activity (in words)” value in the series on HIV-1(IIIB) is given as “not active”.

On to `OC[C@H]1[C@H](O)CC[C@@H]1O` [Compound 15, 2-hydroxymethyl-3-hydroxycyclopentanol], for which the “antiviral activity against HIV-1 and HIV-2 in MT-4 cell cultures (in words)” value (from here on “antiviral activity”) in the series with HIV-1 (NL4.3) is listed as “confirmed at low micromolar concentrations”. Further, the “activity against herpes simplex virus type 1 (HSV-1)” value in series [1] is reported as “did not show any measurable activity”. Besides, the “activity against HSV-2” value with HSV-2 is “did not show any measurable activity”. Further, the “activity against vaccinia virus” value in the series with vaccinia virus was “did not show any measurable activity”. In addition, the “activity against vesicular stomatitis virus (VSV)” value in [2] is on record as “did not show any measurable activity”. Moreover, the “activity against Coxsackie virus B4” value in the series on Coxsackie virus B4 was “did not show any measurable activity”. In series [3], the “activity against respiratory syncytial virus (RSV)” value is given as “did not show any measurable activity”. In the series on parainfluenza virus-3, the “activity against parainfluenza virus-3” value is “did not show any measurable activity”. The “activity against reovirus-1” value with reovirus-1 was “did not show any measurable activity”. For the same molecule, the “activity against Sindbis virus” value in the series with Sindbis virus is given as “did not show any measurable activity”. For the same molecule, the “activity against Punta Toro virus” value in the series on Punta Toro virus is given as “did not show any measurable activity”. The “activity against influenza virus A (H1N1)” value in the series on influenza virus A (H1N1) is recorded as “did not show any measurable activity”. In addition, the “activity against influenza virus A (H3N2)” value with influenza virus A (H3N2) is recorded as “did not show any measurable activity”. For the same molecule, the “activity against influenza virus B” value in the series on influenza virus B was “did not show any measurable activity”. Further, the “activity against feline corona virus” value in the series on feline corona virus is “did not show any measurable activity”. For the same molecule, the “activity against feline herpesvirus” value in the series on feline herpesvirus is reported as “did not show any measurable activity”. Further, the “activity against reverse transcriptase” value with Reverse transcriptase is “inactive”.

As to `C[C@H](NP(=O)(Oc1cccc2ccccc12)O[C@@H]1CC[C@H](O)[C@H]1CO)C(=O)OCC(C)(C)C` (stereo partly drawn) [Compound 17a, (1R,2R,3S)-3-Hydroxy-2-(hydroxymethyl)cyclopentyl-1-O-naphthyl-(neopentyl-L-alaninyl)-phosphate], the “antiviral activity” value in the series on HIV-1 (NL4.3) is “devoid of any significant antiviral activity”.

Regarding `CCCCCOC(=O)[C@H](C)NP(=O)(Oc1ccccc1)O[C@@H]1CC[C@H](O)[C@H]1CO` (stereo partly drawn) [Compound 17b, (1R,2R,3S)-3-Hydroxy-2-(hydroxymethyl)cyclopentyl-1-O-phenyl-(pentoxy-L-alaninyl)-phosphate], in the series on HIV-1 (NL4.3), the “antiviral activity” value is given as “devoid of any significant antiviral activity”.

Turning to “(1R,2S,3S)-3-(Benzyloxycarbonyl)-2-(benzyloxycarbonylmethyl)cyclopentanol [Compound 13]”, the CC50 (usually the concentration that lowers cell viability or growth by half) with CEM cells came out at 94 ± 4.2 µM. Moreover, the “activity against reverse transcriptase” value with Reverse transcriptase was “inactive”.

Take “(3S,4R)-3-(Benzyloxycarbonyl)-4-(benzyloxycarbonylmethyl)cyclopentenol [Compound 11]”: the “anti-HIV-1 or anti-HIV-2 activity (in words)” value with HIV-1(IIIB) is “not active”. Further, the CC50 with CEM cells was found to be 110 ± 4.2 µM.
